High-throughput results deposited in PubChem by Broad Institute.
Hits are enriched below; roughly 5.9% of the tested compounds scored in any of these assays.
GASC1 inh: inhibitors of human demethylase GASC-1 KDM4C. hit rate 0.15% among 96,000. inhibition, % at 12.5 µM. AID 720574. GST-KDM4C 2-372, H3K9me3 peptide, LANCE TR-FRET. Q9H3R0;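 active means mean replicate inhibition above about 25%, with at least 55% of replicates also reaching it, limit read from the data, passing the limit was not always enough; inconclusive means only one of those two conditions met; inactive means neither condition met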
Target sequence (Q9H3R0 2-372 limits assumed): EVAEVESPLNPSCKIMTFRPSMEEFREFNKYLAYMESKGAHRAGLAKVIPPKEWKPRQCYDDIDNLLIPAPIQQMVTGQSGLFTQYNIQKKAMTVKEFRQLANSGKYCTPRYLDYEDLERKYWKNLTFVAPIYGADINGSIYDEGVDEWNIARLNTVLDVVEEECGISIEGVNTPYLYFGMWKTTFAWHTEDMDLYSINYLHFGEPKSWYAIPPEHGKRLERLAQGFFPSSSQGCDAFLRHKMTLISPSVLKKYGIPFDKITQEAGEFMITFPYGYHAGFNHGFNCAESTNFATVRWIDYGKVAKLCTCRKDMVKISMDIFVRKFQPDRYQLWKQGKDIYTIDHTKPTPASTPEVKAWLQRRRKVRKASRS
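reagent = H3K9me3 peptide substrate, Fe(II), 2-oxoglutarate | system = GST-tagged GASC-1 (JMJD2C) catalytic fragment, aa 2-372 | amount = enzyme final amount 10 nM | read-out = Fall in 671/618 emission ratio as inhibition | medium = HEPES buffer, pH 7.5, plus ascorbate | schedule = 30 min reaction, 60 min detection, RT | measured by = LANCE TR-FRET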
Pf Dd2 growth: P. falciparum Dd2 growth inhibition. SYBR Green, 72 h; stronger effect = lower value. activity change, % at 10 µM. hit rate 2.3% among 94,000. AID 1159554; in the data active means activity change below about -80%; inconclusive means no clear call, values can overlap the other calls
IDH1 mut inh: inhibitors of human IDH1 R132H; O75874; IDH1 R132H reductase, diaphorase/resazurin fluorescence, 60 min; inhibition, % at 10 µM; hit rate 0.18% among 70,000; in the data active means inhibition above about 34%; inconclusive means no clear call, values can overlap the other calls; inactive means below about 11%;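 further: 0% = DMSO and 100% = no enzyme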
T cruzi growth-1: T. cruzi proliferation inhibition; T. cruzi beta-gal in NIH3T3, GalScreen luminescence, 90 h; inhibition, % at 8.34 µM; hit rate 5.9% among 77,000; AID 624255;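 active means mean inhibition above about 93%, with at least 55% of replicates each passing it, limit read from the data, passing the limit was not always enough; inconclusive means only one of those two conditions holds; inactive means neither condition holds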
T cruzi growth-2: blocks T. cruzi growth in NIH3T3 host cells; shares compounds with T cruzi growth-1; hit rate 72% among 5,600; T. cruzi beta-gal in NIH3T3, GalScreen luminescence, 90 h; inhibition, % at 8.35 µM;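 active means mean replicate inhibition above about 95% and at least 55% of replicates individually reaching it, limit read from the data; inconclusive means only one of the two criteria is met; inactive means neither criterion is met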
T cruzi growth-3: inhibitors of T. cruzi proliferation | inhibition, % at 2.09 µM | T. cruzi beta-gal in NIH3T3, GalScreen luminescence, 90 h | AID 651740 | shares compounds with T cruzi growth-1 | hit rate 21% among 5,600;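 active means mean inhibition above about 95%, with at least 55% of replicates also reaching it, limit read from the data; inconclusive means meets just one of the two conditions; inactive means meets neither condition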;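 further: plate controls were neutral control median for no effect and positive control median for full effect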
3T3 cytotox: NIH/3T3 (mouse) viability loss. shares compounds with T cruzi growth-1. NIH/3T3 viability, CellTiter-Glo ATP luminescence, 90 h. cytotoxicity (signal decrease), % at 8.35 µM. hit rate 14% among 5,600;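 active means mean signal decrease across replicates above about 35% based on untreated-well scatter, with enough replicates individually passing, limit read from the data; inconclusive means no rule stated though some were filed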;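 further: 0% = median of neutral control wells and 100% = median of positive control wells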
3T3 cytotox 2: NIH/3T3 (mouse) viability loss; NIH/3T3 viability, CellTiter-Glo ATP luminescence, 90 h; hit rate 56% among 5,600; inhibition, % at 24.9 µM; shares compounds with T cruzi growth-1;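 active means mean loss of cell viability signal at or above a set limit, and enough replicates individually reaching it; inconclusive means meets only the mean limit or only the replicate share; inactive means meets neither condition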;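 further: 0% = median of neutral control wells and 100% = median of positive control wells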
Numbers without * were called inactive.

O=C(C[C@H]1CC[C@H]2[C@@H](COC[C@H](O)CN2Cc2ccc(C(F)(F)F)cc2)O1)NCCc1ccccc1 was read as GASC1 inh -1 and Pf Dd2 growth -7.
O=S(=O)(c1ccc(F)cc1)N1CCCCN2[C@H](CO)[C@@H](c3ccc(-c4ccccc4F)cc3)[C@H]2C1 was read as Pf Dd2 growth -31 and T cruzi growth-1 85.
COc1ccccc1N(Cc1cc2ccc(C)cc2[nH]c1=O)S(=O)(=O)c1ccccc1 was read as IDH1 mut inh 0.
COc1cccc(-c2ccc([C@@H]3[C@H](CO)N4CCCCN(CC5CCOCC5)C[C@@H]34)cc2)c1 was read as Pf Dd2 growth -50 and T cruzi growth-1 50.
`COCC#Cc1cnc2c(c1)C(=O)N([C@H](C)CO)C[C@@H](C)[C@H](CN(C)Cc1ccc(-c3ccccc3)cc1)O2` gave GASC1 inh 0, Pf Dd2 growth -69, IDH1 mut inh -10, T cruzi growth-1 119*, T cruzi growth-2 108*, T cruzi growth-3 39, 3T3 cytotox 20 and 3T3 cytotox 2 102*.
`Cc1cccc(-c2ccc([C@@H]3[C@@H](CO)N4CCCCN(C(=O)c5cccnc5)C[C@H]34)cc2)c1` gave GASC1 inh 1, Pf Dd2 growth 11, T cruzi growth-1 inconclusive, T cruzi growth-2 56, T cruzi growth-3 -12, 3T3 cytotox 11 and 3T3 cytotox 2 30*.
`C[C@@H]1CN([C@@H](C)CO)S(=O)(=O)c2ccc(C#CC3CCCC3)cc2O[C@H]1CN(C)C(=O)c1cccc(F)c1` gave GASC1 inh -2, Pf Dd2 growth inconclusive, T cruzi growth-1 120*, T cruzi growth-2 91, T cruzi growth-3 100*, 3T3 cytotox 41* and 3T3 cytotox 2 106*.
Screening C[C@@H]1CN([C@H](C)CO)S(=O)(=O)c2ccc(C#Cc3ccccn3)cc2O[C@H]1CN(C)Cc1ccccc1 returned GASC1 inh -18, Pf Dd2 growth -26, IDH1 mut inh 0, T cruzi growth-1 106*, T cruzi growth-2 104*, T cruzi growth-3 79, 3T3 cytotox 19 and 3T3 cytotox 2 99*.
Screening COc1ccc(S(=O)(=O)Nc2ccc3c(c2)C(=O)N([C@@H](C)CO)C[C@@H](C)[C@@H](CN(C)C(=O)NC(C)C)OCCCC[C@H](C)O3)cc1 returned GASC1 inh 11 and T cruzi growth-1 17.
`C[C@H]1CN([C@@H](C)CO)C(=O)c2cc(C#Cc3ccccc3)cnc2O[C@@H]1CN(C)S(=O)(=O)c1ccccc1F` gave Pf Dd2 growth -49, IDH1 mut inh 0, T cruzi growth-1 inconclusive, T cruzi growth-2 108*, T cruzi growth-3 68, 3T3 cytotox 37* and 3T3 cytotox 2 36*.
For C[C@H](CO)N1C[C@H](C)[C@@H](CN(C)C)Oc2cc(-c3ccc(C#N)cc3)ccc2S1(=O)=O the results were GASC1 inh -3, IDH1 mut inh 1 and T cruzi growth-1 18.
For C[C@@H]1CN([C@H](C)CO)C(=O)c2cc(NC(=O)Nc3cccc4ccccc34)ccc2O[C@@H](C)CCCCO[C@@H]1CN(C)Cc1ccccc1 the results were GASC1 inh -2, Pf Dd2 growth -66 and IDH1 mut inh 2.
`CN1C[C@H](O)COC[C@@H]2O[C@@H](CC(=O)N3CCN(c4ccccc4)CC3)CC[C@H]21` gave GASC1 inh 0, Pf Dd2 growth -32, T cruzi growth-1 inconclusive, T cruzi growth-2 102*, T cruzi growth-3 27, 3T3 cytotox 4 and 3T3 cytotox 2 -6.
For CCS(=O)(=O)N1CCCCN2[C@H](CO)[C@@H](c3ccc(-c4cccc(C#N)c4)cc3)[C@@H]2C1 the results were GASC1 inh -2, Pf Dd2 growth -89*, T cruzi growth-1 108*, T cruzi growth-2 68, T cruzi growth-3 0, 3T3 cytotox 14 and 3T3 cytotox 2 69*.
For COc1ccc(-c2ccc3c(c2)O[C@@H](CN(C)C(=O)c2ccccc2F)[C@H](C)CN([C@@H](C)CO)S3(=O)=O)cc1 the results were GASC1 inh -5, Pf Dd2 growth -70, IDH1 mut inh 2, T cruzi growth-1 110*, T cruzi growth-2 90, T cruzi growth-3 44, 3T3 cytotox 47* and 3T3 cytotox 2 79*.
For C[C@@H](O)C#Cc1ccc2c(c1)O[C@H](CN(C)CC1CCOCC1)[C@@H](C)CN([C@@H](C)CO)S2(=O)=O the results were GASC1 inh -1, Pf Dd2 growth -27, IDH1 mut inh 1 and T cruzi growth-1 67.
`CN(C)CC(=O)Nc1ccc2c(c1)[C@@H]1C[C@H](CC(=O)NC3CCCCC3)O[C@H](CO)[C@@H]1O2` gave GASC1 inh -1, Pf Dd2 growth 30, IDH1 mut inh 0 and T cruzi growth-1 -6.
For O=S(=O)(c1ccc(F)cc1)N1CCCCN2[C@@H](CO)[C@H](c3ccc(-c4ccccc4F)cc3)[C@@H]2C1 the results were Pf Dd2 growth 10, T cruzi growth-1 106*, T cruzi growth-2 91, T cruzi growth-3 51, 3T3 cytotox 77* and 3T3 cytotox 2 100*.
Screening CCCNC(=O)N1[C@H](CO)[C@@H](c2ccc(C3=CCCCC3)cc2)[C@@H]1C#N returned GASC1 inh -2, Pf Dd2 growth -27, T cruzi growth-1 105*, T cruzi growth-2 90, T cruzi growth-3 64, 3T3 cytotox 6 and 3T3 cytotox 2 20.
For C[C@@H]1CN([C@H](C)CO)S(=O)(=O)c2ccc(C#CC3CC3)cc2O[C@H]1CN(C)C(=O)c1ccncc1 the results were GASC1 inh 5, Pf Dd2 growth -50, IDH1 mut inh 0 and T cruzi growth-1 93.
`Cc1noc(C)c1NC(=O)N(C)C[C@@H]1Oc2ccc(NC(=O)Nc3ccc(C(F)(F)F)cc3)cc2C(=O)N([C@@H](C)CO)C[C@@H]1C` gave GASC1 inh -1, Pf Dd2 growth -32, IDH1 mut inh 0 and T cruzi growth-1 -4.
`COc1ccccc1-c1ccc([C@@H]2[C@@H](C#N)N(C(=O)C3CCC3)[C@@H]2CO)cc1` gave GASC1 inh -1, Pf Dd2 growth 11, T cruzi growth-1 98*, T cruzi growth-2 83, T cruzi growth-3 19, 3T3 cytotox -3 and 3T3 cytotox 2 1.
